Shown are actives, neighbours in structure and some others; about 2.6% of the full set was active somewhere.
ABHD5-PLIN5 inh – ABHD5-PLIN5 protein interaction inhibition. hit rate 0.78% among 360,000. Split G. princeps luciferase complementation, luminescence, 4 h. inhibition, % at 4 µM. Q00G26+Q8WTS1;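 active = inhibition above the mean inhibition across every tested compound plus 3 SD, cut at about 22% in these data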;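 also: 0% = DMSO only wells and the 100% control is not disclosed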
core dimer inh – HCV core protein dimerization inhibition; inhibition, % at 5 µM; TR-FRET GST/Flag-core106 dimerization, 1536-well; hit rate 0.33% among 300,000;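 active = inhibition above the mean of all tested compounds plus 3 SD, set per screening campaign, cut at about 45% in these data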
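Assay system: GST-tagged and Flag-tagged HCV core protein residues 1-106 / Times: compound-protein-antibody incubation 4 h at 22.5 °C / Signal: time-resolved FRET, ex 340 nm, em 617 and 671 nm / Evaluation: % inhibition based on acceptor/donor emission ratio / Benchmarks: wells lacking GST-core106 and wells with excess unlabelled core106 / Repeats: singlicate, one well per compound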
rCAG binder – molecules binding r(CAG) RNA repeats | AID 651821 | hit rate 1.3% among 370,000 | inhibition, % at 3 µM | r(CAG) RNA repeat, TO-PRO-1 dye displacement fluorescence;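 active = inhibition above the plate cutoff, the mean of all test compounds on that plate plus 3 SD, cut at about 35% in these data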;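 also: 0% = DMSO alone and 100% = 100 µM mitoxantrone as full dye displacement; higher means more dye released from RNA so lower well fluorescence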
NadD block – blocks S. aureus nicotinate mononucleotide adenylyltransferase; purified NadD enzyme, colorimetric absorbance read-out; hit rate 0.78% among 360,000; inhibition, % at 20 µM; in the data active = inhibition above about 26%
rCAG bind conf – r(CAG) RNA repeat binding, confirmation | hit rate 70% among 4,300 | shares compounds with rCAG binder | inhibition, % at 3 µM | AID 652065 | TO-PRO-1 dye displacement fluorescence;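 active = inhibition above a per-plate cutoff, the mean inhibition of sample wells plus 3 SD, cut at about 35% in these data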;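 also: loss of TO-PRO-1 fluorescence as compound displaces dye from 1x1 AA loop RNA; 0% = DMSO only wells and 100% = 100 µM mitoxantrone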
DNA CAG counter – DNA CAG dye complex inhibition counter-screen; hit rate 94% among 4,300; inhibition, % at 3 µM; d(CAG) DNA oligo TO-PRO-1 dye displacement, fluorescence; shares compounds with rCAG binder;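 active = inhibition above its plate's cutoff, the mean test-well inhibition plus 3 SD, cut at about 4.8% in these data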;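 also: 0% = DNA dye mix with DMSO and 100% = 100 µM mitoxantrone; hits displace the dye from DNA and so lower well fluorescence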
dCAG dye DR – DNA CAG dye complex inhibition, dose response counter-screen; shares compounds with rCAG binder; DNA CAG/GTC duplex TO-PRO-1 dye displacement fluorescence; IC50, µM; hit rate 20% among 250; AID 686960; in the data active = IC50 below about 10 µM
Active calls of the source: *; i = inactive; . = not tested or not shown.

SMILES | ABHD5-PLIN5 inh | core dimer inh | rCAG binder | NadD block | rCAG bind conf | DNA CAG counter | others
O=C(CN1C(=O)/C(=C/c2ccco2)SC1=S)Nc1ccc(C(=O)O)c(O)c1 | 1 | -3 | 93* | 8 | 85* | 53*
CCC(CC)CN1CCC(CN2C(=S)NC[C@@H]2Cc2ccccc2)CC1 | . | . | 2 | . | . | .
C#CCOCCOCCOCCNc1nc(N2CCN(C(=O)CCCCCCCCCCNC(=O)[C@H](CO)n3cc(CCCCCN)nn3)CC2)nc(N2CCN(C(=O)CCCCCCCCCCNC(=O)[C@H](CCCN=C(N)N)n3cc(C[C@@H](C)CC)nn3)CC2)n1 | . | 15 | . | . | . | .
Cc1ccccc1OCCNc1cc(N2CCCCC2)ccc1[N+](=O)[O-] | 1 | 8 | 11 | 6 | . | .
Cc1cc(C(=O)Nc2ccc(N3CCCC3)c(Cl)c2)ccc1[N+](=O)[O-] | -9 | -6 | 4 | 4 | . | .
Cc1ccc(C(=O)N2CCCC2)cc1S(=O)(=O)Nc1ccccc1 | -2 | -10 | -1 | -1 | . | .
C=CCN1[C@@H](C)[C@@H](c2ccccc2)Oc2c(Cl)cccc2S1(=O)=O | . | . | 4 | . | . | .
COc1cccc(NC(=O)Nc2nnc(CC(=O)Nc3ccccc3)s2)c1 | 3 | -1 | 43* | 4 | 32 | 21*
COc1cc(CCN(C(=O)c2cc3ccccc3[nH]2)C(C)c2nc3ccccc3[nH]2)cc(OC)c1 (configuration not stated) | -3 | . | 7 | 4 | . | .
CSc1cccc(N=C2C(=O)Nc3ccccc32)c1 | -3 | 3 | 1 | 3 | . | .
COc1ccc(NC(=O)CN2C(=O)S/C(=C/c3cccn3-c3ccc(C(=O)O)cc3)C2=O)cc1 | 0 | . | 24 | 11 | . | .
Cc1ccc(Cc2c(-c3ccc(Br)cc3)nc3ccc(Cl)cn23)cc1 | -7 | . | 41* | 17 | 12 | 10*
CCCCC[C@@H]1[C@@H]2C(=C(OCC)C[C@@H]3C(=O)N(c4ccccc4)C(=O)[C@H]23)[C@H](c2ccccc2)N1S(=O)(=O)c1ccc(C)cc1 | -2 | . | 9 | 1 | . | .
O=C1NC(=S)N(C(=O)c2ccc(F)cc2)/C1=C/c1ccccc1 | -4 | 14 | 36* | 5 | 65* | 24*
Cc1c(O)nc(SCC(=O)Nc2ccc3c4c(cccc24)CC3)n(-c2ccccc2)c1=O | -5 | 15 | 39* | 6 | 25 | 9.2*
CCOC(=O)C[C@@H]1OC[C@H](C)N1S(=O)(=O)c1ccc(C)cc1 | -2 | . | -1 | . | . | .
COc1ccc2cc(-c3cccc4[nH]cc(C)c34)ccc2c1 | . | . | 9 | . | . | .
O=c1[nH]c(=O)n(Cc2ccco2)c2c1C(C(F)(F)F)(C(F)(F)F)N=C(CCc1ccccc1)N2 | -1 | 5 | -4 | -5 | . | .
Cc1c(Cl)cccc1NC(=O)CSc1sc2c(O)cc(=O)[nH]c2c1C#N | -1 | 8 | 39* | 6 | 16 | 5.8*
CC(=O)[C@H]1CC[C@@H](c2ccccc2)N(S(=O)(=O)c2ccc(C)cc2)C1 | -2 | . | -1 | . | . | .
COC1=C/C(=C/c2c(N)n3nc(-c4ccc(C)cc4)sc3nc2=O)C=CC1=O | -1 | . | 63* | 35* | 59* | 19*
Nc1c(C(=O)O)sc2nc(-c3ccccc3)cc(-c3ccc(Cl)cc3)c12 | 11 | 20 | 76* | 5 | 71* | 37*
COc1cc(C(=O)Nc2c(C(=O)O)[nH]c3ccc(C)cc23)cc(OC)c1OC | -9 | . | 54* | -1 | 27 | 5.3*
C=CCNC(=S)N1C[C@H]2CON(C)[C@H]2C[C@H]1c1ccccc1Br | . | . | 2 | . | . | .
CN(C)S(=O)(=O)c1cc(C(=O)O)c(NC2CCCCC2)cc1Cl | 7 | 8 | 45* | -2 | 31 | 6.2*
SMILES | ABHD5-PLIN5 inh | core dimer inh | rCAG binder | NadD block | rCAG bind conf | DNA CAG counter | others
CCCC#Cc1ccc2c(c1)O[C@H](CN(C)S(=O)(=O)c1cccc(OC)c1)[C@H](C)CN([C@H](C)CO)S2(=O)=O | 3 | . | 7 | -1 | . | .
O=C(Nc1cc(S(=O)(=O)N2CCCC2)ccc1OCC(F)(F)F)c1ccncc1 | -14 | . | -3 | 4 | . | .
CCn1c(SCC(=O)Nc2cc(C)on2)nc2sc(C)c(C)c2c1=O | . | . | 3 | . | . | .
Cc1ccc(Cn2cc(CN3[C@H](c4ccccc4)COc4cc(Br)ccc4S3(=O)=O)nn2)cc1 | . | . | 66* | . | 51* | 19*
COc1cc(N2CCOCC2)ccc1C=C(C#N)C#N | -9 | 6 | 0 | 0 | . | .
CCOC(=O)C1=NN(c2ccccc2)C(=O)/C1=C\c1ccc(N(C)C)cc1 | 6 | 5 | 61* | -1 | 63* | 19*
COc1cccc(OCC(=O)Nc2ccncc2)c1 | 6 | -4 | -1 | -7 | . | .
Cc1ccc(S(=O)(=O)N2[C@@H](c3ccc(C(C)(C)C)cc3)C(C(=O)O)=CC[C@H]2c2ccc3c(c2)OCO3)cc1 | 2 | . | 83* | 26 | 82* | 46*
C=CCN1C(C(=O)OC)CN(Cc2cn(Cc3ccc(OC)cc3)nn2)CCS1(=O)=O (configuration not stated) | . | . | 1 | . | . | .
CCOc1cccc(C=NNc2ccc(S(=O)(=O)Nc3ccccc3C(=O)O)cc2[N+](=O)[O-])c1O | -3 | . | 76* | 8 | 86* | 54*
Fc1cccc(Cc2c(-c3ccc(Cl)cc3)nc3ccc(Br)cn23)c1 | -2 | . | 49* | 8 | 14 | 4.6*
Cc1ccc(NC(=O)Nc2nnc(-c3ccncc3)s2)cc1C | -4 | 18 | 60* | 6 | 49* | 17*
COc1ccc(N=C2S/C(=C\c3ccc(Cl)c([N+](=O)[O-])c3)C(=O)N2CCN(C)C)cc1 | 4 | 3 | 2 | 0 | . | .
COc1ccc(NS(=O)(=O)c2cccc(C(=O)NN=Cc3cc(Br)c(O)c(Br)c3)c2)cc1 | 1 | . | 39* | 14 | 43* | 17*
O=S(=O)(c1cc(O)ccc1O)c1cccc2c(S(=O)(=O)c3cc(O)ccc3O)cccc12 | 13 | -37 | 43* | 26 | 36* | 24*
Cc1[nH]n(-c2ccccc2)c(=O)c1N=Nc1ccccc1O | -9 | . | 40* | -7 | 27 | 13*
CC1CCN(c2ccc(C(=O)O)cc2NS(=O)(=O)c2cccc3cccnc23)CC1 | . | . | 36* | . | 30 | 7.2*

Screening results deposited in PubChem by several laboratories.
